Experimental data published in ChEMBL document CHEMBL1165943, “Design and synthesis of new anticancer pyrimidines with multiple-kinase inhibitory effect” (Bioorg Med Chem, 2010).

What was measured:
Type in all cases: functional
SF-268 = assay: Cytotoxicity against human SF268 cells assessed as cell growth at 10 uM; details: Homo sapiens, SF-268; read-out: Activity
Outline: (§1)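 Single-dose screen at 10 μM across the 60-cell-line panel. Cells grown in RPMI 1640 with 5% FBS and 2 mM L-glutamine, seeded at 5,000–40,000 cells/well according to doubling time, and treated 24 h later. Exposure lasted 48 h at 37 °C, 5% CO₂. Adherent cells were fixed with cold TCA, suspension cells were fixed settled, and both were stained with SRB and read at 515 nm. Growth % was recorded, with inhibition % = 100 − growth %.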

OVCAR-3 = assay: Cytotoxicity against human OVCAR-3 cells assessed as cell growth at 10 uM; details: Homo sapiens, OVCAR-3; read-out: Activity; outline: as §1
HCT-116 = assay: Cytotoxicity against human HCT116 cells assessed as cell growth at 10 uM; details: Homo sapiens, HCT-116; read-out: Activity
Outline: (§2)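 Single-concentration screen at 10 μM across the 60-cell-line panel (nine tissue types); growth percentage recorded per cell line, with inhibition taken as 100 minus growth percentage.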

[1] = Growth inhibition of human NCI60 cells at 10 uM after 48 hrs by sulforhodamine B assay relative to control; details: Homo sapiens, NCI60, 48 h; read-out: GI
Outline: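 Single 10 µM dose across the 60-line panel for 48 h, with the same culture, TCA fixation and SRB 515 nm read-out. Inhibition % = 100 − growth %, given as the mean over the 60 cell lines.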

Malme-3M = assay: Cytotoxicity against human MALME-3M cells assessed as cell growth at 10 uM; details: Homo sapiens, Malme-3M; read-out: Activity; outline: as §1
NCI-H226 = assay: Cytotoxicity against human NCI-H226 cells assessed as cell growth at 10 uM; details: Homo sapiens, NCI-H226; read-out: Activity; outline: as §1
SF-539 = assay: Cytotoxicity against human SF539 cells assessed as cell growth at 10 uM; details: Homo sapiens, SF-539; read-out: Activity; outline: as §1
UACC-257 = assay: Cytotoxicity against human UACC257 cells assessed as cell growth at 10 uM; details: Homo sapiens, UACC-257; read-out: Activity; outline: as §1
HCC 2998 = assay: Cytotoxicity against human HCC2998 cells assessed as cell growth at 10 uM; details: Homo sapiens, HCC 2998; read-out: Activity; outline: as §2
SK-MEL-5 = assay: Cytotoxicity against human SK-MEL-5 cells assessed as cell growth at 10 uM; details: Homo sapiens, SK-MEL-5; read-out: Activity; outline: as §1
SF-295 = assay: Cytotoxicity against human SF295 cells assessed as cell growth at 10 uM; details: Homo sapiens, SF-295; read-out: Activity; outline: as §1
MOLT-4 = assay: Cytotoxicity against human MOLT4 cells assessed as cell growth at 10 uM; details: Homo sapiens, MOLT-4; read-out: Activity; outline: as §1
OVCAR-8 = assay: Cytotoxicity against human OVCAR8 cells assessed as cell growth at 10 uM; details: Homo sapiens, OVCAR-8; read-out: Activity; outline: as §1
EKVX = assay: Cytotoxicity against human EKVX cells assessed as cell growth at 10 uM; details: Homo sapiens, EKVX; read-out: Activity; outline: as §2
BT-549 = assay: Cytotoxicity against human BT549 cells assessed as cell growth at 10 uM; details: Homo sapiens, BT-549; read-out: Activity; outline: as §2
DU-145 = assay: Cytotoxicity against human DU145 cells assessed as cell growth at 10 uM; details: Homo sapiens, DU-145; read-out: Activity; outline: as §2
LOX IMVI = assay: Cytotoxicity against human LOXIMVI cells assessed as cell growth at 10 uM; details: Homo sapiens, LOX IMVI; read-out: Activity; outline: as §1
NCI-H322M = assay: Cytotoxicity against human NCI-H322M cells assessed as cell growth at 10 uM; details: Homo sapiens, NCI-H322M; read-out: Activity; outline: as §1
NCI-H522 = assay: Cytotoxicity against human NCI-H522 cells assessed as cell growth at 10 uM; details: Homo sapiens, NCI-H522; read-out: Activity; outline: as §1
786-0 = assay: Cytotoxicity against human 786-0 cells assessed as cell growth at 10 uM; details: Homo sapiens, 786-0; read-out: Activity; outline: as §2
KM12 = assay: Cytotoxicity against human KM12 cells assessed as cell growth at 10 uM; details: Homo sapiens, KM12; read-out: Activity; outline: as §1
K562 = assay: Cytotoxicity against human K562 cells assessed as cell growth at 10 uM; details: Homo sapiens, K562; read-out: Activity; outline: as §1
PC-3 = assay: Cytotoxicity against human PC3 cells assessed as cell growth at 10 uM; details: Homo sapiens, PC-3; read-out: Activity; outline: as §1
HCT-15 = assay: Cytotoxicity against human HCT15 cells assessed as cell growth at 10 uM; details: Homo sapiens, HCT-15; read-out: Activity; outline: as §2
HL-60(TB) = assay: Cytotoxicity against human HL-60(TB) cells assessed as cell growth at 10 uM; details: Homo sapiens, HL-60; read-out: Activity
Outline: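 Single-concentration 10 µM screen of HL-60(TB) within the 60-line panel, grown in RPMI 1640 with 5% FBS. The drug from DMSO stock is incubated 48 h at 37 °C, settled cells are TCA-fixed and SRB-stained, and absorbance is read at 515 nm. Percent growth is reported, and inhibition % is taken as 100 minus growth %.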

TK-10 = assay: Cytotoxicity against human TK10 cells assessed as cell growth at 10 uM; details: Homo sapiens, TK-10; read-out: Activity; outline: as §1
U-251 = assay: Cytotoxicity against human U251 cells assessed as cell growth at 10 uM; details: Homo sapiens, U-251; read-out: Activity; outline: as §1
SK-OV-3 = assay: Cytotoxicity against human SKOV3 cells assessed as cell growth at 10 uM; details: Homo sapiens, SK-OV-3; read-out: Activity; outline: as §1
MDA-MB-468 = assay: Cytotoxicity against human MDA-MB-468 cells assessed as cell growth at 10 uM; details: Homo sapiens, MDA-MB-468; read-out: Activity; outline: as §1
OVCAR-5 = assay: Cytotoxicity against human OVCAR5 cells assessed as cell growth at 10 uM; details: Homo sapiens, OVCAR-5; read-out: Activity; outline: as §1
NCI-H23 = assay: Cytotoxicity against human NCI-H23 cells assessed as cell growth at 10 uM; details: Homo sapiens, NCI-H23; read-out: Activity; outline: as §1
OVCAR-4 = assay: Cytotoxicity against human OVCAR4 cells assessed as cell growth at 10 uM; details: Homo sapiens, OVCAR-4; read-out: Activity; outline: as §1
A498 = assay: Cytotoxicity against human A498 cells assessed as cell growth at 10 uM; details: Homo sapiens, A498; read-out: Activity; outline: as §2
UO-31 = assay: Cytotoxicity against human UO31 cells assessed as cell growth at 10 uM; details: Homo sapiens, UO-31; read-out: Activity; outline: as §1
ACHN = assay: Cytotoxicity against human ACHN cells assessed as cell growth at 10 uM; details: Homo sapiens, ACHN; read-out: Activity; outline: as §2
NCI-H460 = assay: Cytotoxicity against human NCI-H460 cells assessed as cell growth at 10 uM; details: Homo sapiens, NCI-H460; read-out: Activity; outline: as §1
CAKI-1 = assay: Cytotoxicity against human Caki1 cells assessed as cell growth at 10 uM; details: Homo sapiens, CAKI-1; read-out: Activity; outline: as §2

SMILES | growth at 10 µM (SF-268) [%] | growth at 10 µM (OVCAR-3) [%] | growth at 10 µM (HCT-116) [%] | inhibition of growth at 10 µM [1] [%] | growth at 10 µM (Malme-3M) [%] | growth at 10 µM (NCI-H226) [%] | growth at 10 µM (SF-539) [%] | growth at 10 µM (UACC-257) [%] | growth at 10 µM (HCC 2998) [%] | growth at 10 µM (SK-MEL-5) [%] | growth at 10 µM (SF-295) [%] | growth at 10 µM (MOLT-4) [%] | growth at 10 µM (OVCAR-8) [%] | growth at 10 µM (EKVX) [%] | growth at 10 µM (BT-549) [%] | growth at 10 µM (DU-145) [%] | growth at 10 µM (LOX IMVI) [%] | growth at 10 µM (NCI-H322M) [%] | growth at 10 µM (NCI-H522) [%] | growth at 10 µM (786-0) [%] | further results
O=C(Nc1cc(C(F)(F)F)cc(C(F)(F)F)c1)Nc1nccc(-c2ccc(Nc3ccccc3)nc2)n1 | 117 | 124 | 93.2 | -6.98 | 151 | 104 | 96.4 | 112 | 109 | 107 | 137 | 96.6 | 103 | 134 | 111 | 126 | 112 | 144 | 94.3 | 112 | growth at 10 µM (KM12): 117%; growth at 10 µM (K562): 93.6%; growth at 10 µM (PC-3): 93.5%; growth at 10 µM (HCT-15): 108%; growth at 10 µM (HL-60(TB)): 99.7%; growth at 10 µM (TK-10): 123%; growth at 10 µM (U-251): 113%; growth at 10 µM (SK-OV-3): 83.3%; growth at 10 µM (MDA-MB-468): 108%; growth at 10 µM (OVCAR-5): 87%; growth at 10 µM (NCI-H23): 108%; growth at 10 µM (OVCAR-4): 114%; growth at 10 µM (A498): 107%; growth at 10 µM (UO-31): 91.6%; growth at 10 µM (ACHN): 93%; growth at 10 µM (NCI-H460): 103%; growth at 10 µM (CAKI-1): 102%
c1ccc(-c2ccc(-c3ccnc(Nc4ccc(N(c5ccccc5)c5ccccc5)cc4)n3)cn2)cc1 | 90 | 125 | 40.6 | 0.97 | 65.2 | 115 | 84.2 | 106 | 112 | 118 | 124 | 91.2 | 79.5 | 103 | 102 | 115 | 131 | 88.5 | 94 | 71.5 | growth at 10 µM (KM12): 97%; growth at 10 µM (K562): 94.9%; growth at 10 µM (PC-3): 87.1%; growth at 10 µM (HCT-15): 102%; growth at 10 µM (HL-60(TB)): 91.8%; growth at 10 µM (TK-10): 113%; growth at 10 µM (U-251): 87.2%; growth at 10 µM (SK-OV-3): 119%; growth at 10 µM (MDA-MB-468): 105%; growth at 10 µM (OVCAR-5): 106%; growth at 10 µM (NCI-H23): 145%; growth at 10 µM (OVCAR-4): 93.4%; growth at 10 µM (A498): 96.2%; growth at 10 µM (UO-31): 72.4%; growth at 10 µM (ACHN): 96.5%; growth at 10 µM (NCI-H460): 84.4%; growth at 10 µM (CAKI-1): 83.7%
Cc1cc(-c2cccnc2)nc(NC(=O)c2cccc(C(F)(F)F)c2)n1 | 103 | 116 | 105 | 0.62 | 105 | 97.5 | 99.3 | 99.6 | 99.3 | 99 | 101 | 96.6 | 96.6 | 101 | 97 | 101 | 103 | 100 | 91.9 | 95.2 | growth at 10 µM (KM12): 109%; growth at 10 µM (K562): 89%; growth at 10 µM (PC-3): 99.2%; growth at 10 µM (HCT-15): 98.3%; growth at 10 µM (HL-60(TB)): 97%; growth at 10 µM (TK-10): 102%; growth at 10 µM (U-251): 97%; growth at 10 µM (SK-OV-3): 101%; growth at 10 µM (MDA-MB-468): 96.7%; growth at 10 µM (OVCAR-5): 95.7%; growth at 10 µM (NCI-H23): 101%; growth at 10 µM (OVCAR-4): 103%; growth at 10 µM (A498): 93.9%; growth at 10 µM (UO-31): 86.7%; growth at 10 µM (ACHN): 105%; growth at 10 µM (NCI-H460): 103%; growth at 10 µM (CAKI-1): 83.6%
